Test results published in ChEMBL document CHEMBL3877264, “Quinolidene-rhodanine conjugates: Facile synthesis and biological evaluation” (Eur J Med Chem, 2017).
≈ marks a conversion by molar mass, not a printed value.

Assays:
[1] = system: Mycobacterium tuberculosis; test: Growth inhibition of Mycobacterium tuberculosis H37Ra ATCC 25177 at active stage measured after 8 days by XTT dye based two fold dilution method; format: functional; conditions: H37Ra ATCC 25177, 192 h
Summary of the method: (§1)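 MTB H37Ra was grown in Dubos medium, then exposed in Mycobacterium pheli minimal medium (pH 6.6) to compounds dissolved in DMSO. The assay ended on day 8 (active) or day 12 (dormant). Viable cells were measured by XTT reduction menadione assay at 470 nm, blank-corrected, relative to vehicle control. Triplicates were expressed as mean ± SD. MIC came from dose-response curves.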

[2] = Cytotoxicity against […]-differentiated human THP1 cells measured after 48 hrs by MTT assay; format: toxicity, cell-based, THP-1
Summary of the method: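 MTT assay with 48 h compound exposure. THP-1 macrophages made by 24 h PMA treatment. Each concentration tested in triplicate in one experiment. % cytotoxicity = (control−test)/(control−blank)×100, with control = cells + DMSO and blank = medium without cells. IC50 from % survival versus concentration plots.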

[3] = system: Mycobacterium tuberculosis; test: Growth inhibition of Mycobacterium bovis BCG ATCC 35743 at active stage at 50 ug/ml measured after 8 days by nitrate reductase dye based two fold dilution method relative to control; format: functional; conditions: BCG str. ATCC 35743, 192 h, read-out: GI
[4] = Cytotoxicity against human A549 cells measured after 48 hrs by MTT assay; format: toxicity, cell-based
[5] = system: Mycobacterium tuberculosis; test: Growth inhibition of Mycobacterium tuberculosis H37Ra ATCC 25177 at dormant stage at 3.13 ug/ml measured after 12 days by XTT dye based two fold dilution method relative to control; format: functional; conditions: H37Ra ATCC 25177, 288 h, read-out: GI; summary of the method: as §1
[6] = Cytotoxicity against human HeLa cells measured after 48 hrs by MTT assay; format: toxicity, cell-based
[7] = system: Mycobacterium tuberculosis; test: Growth inhibition of Mycobacterium bovis BCG ATCC 35743 at active stage at 25 ug/ml measured after 8 days by nitrate reductase dye based two fold dilution method relative to control; format: functional; conditions: BCG str. ATCC 35743, 192 h, read-out: GI
Summary of the method: (§2)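 M. bovis BCG was grown in Dubos medium and assayed in Mycobacterium pheli minimal medium (pH 6.6), with compounds from DMSO stocks. Incubation lasted 8 days for active and 12 days for dormant cultures. Viability was read by nitrate reductase at 540 nm against cell-free blanks, with vehicle set as 100% growth. Primary screen was at 30, 10 and 3 µg/ml, in triplicate, mean ± SD. MIC was taken from dose-response curves.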

[8] = Cytotoxicity against human A549 cells assessed as growth inhibition at 100 ug/ml measured after 48 hrs by MTT assay relative to control; format: toxicity, cell-based; conditions: read-out: GI
[9] = system: Staphylococcus aureus; test: Growth inhibition of Staphylococcus aureus NCIM 2010 at 3 ug/ml measured after 12 hrs relative to control; format: functional; conditions: NCIM 2010, 12 h, read-out: GI
Summary of the method: (§3)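 Bacteria grown in LB at 37 °C and 180 rpm to OD 1. Compounds added to wells, then 0.1% inoculum of 1 OD culture (620 nm). Growth read as OD at 620 nm after 8 h for gram-negative and after 12 h for gram-positive strains.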

[10] = Cytotoxicity against human PANC1 cells assessed as growth inhibition at 100 ug/ml measured after 48 hrs by MTT assay relative to control; format: toxicity, cell-based, PANC-1; conditions: read-out: GI
[11] = system: Bacillus subtilis; test: Growth inhibition of Bacillus subtilis NCIM 2079 at 10 ug/ml measured after 12 hrs relative to control; format: functional; conditions: NCIM 2079, 12 h, read-out: GI; summary of the method: as §3
[12] = system: Mycobacterium tuberculosis; test: Growth inhibition of Mycobacterium bovis BCG ATCC 35743 at dormant stage at 3 ug/ml measured after 12 days by nitrate reductase dye based two fold dilution method relative to control; format: functional; conditions: BCG str. ATCC 35743, 288 h, read-out: GI; summary of the method: as §2
[13] = system: Mycobacterium tuberculosis; test: Growth inhibition of Mycobacterium tuberculosis H37Ra ATCC 25177 at active stage at 1.56 ug/ml measured after 8 days by XTT dye based two fold dilution method relative to control; format: functional; conditions: H37Ra ATCC 25177, 192 h, read-out: GI; summary of the method: as §1
[14] = system: Escherichia coli; test: Antibacterial activity against Escherichia coli NCIM 2688 measured after 8 hrs; format: functional; conditions: NCIM 2688, 8 h; summary of the method: as §3
[15] = Antifungal activity against Fusarium oxysporum NCIM 1332 by standard agar method; format: functional
Summary of the method: (§4)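 MICs determined by standard agar method; DMSO as solvent control.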

[16] = system: Escherichia coli; test: Growth inhibition of Escherichia coli NCIM 2688 at 30 ug/ml measured after 8 hrs relative to control; format: functional; conditions: NCIM 2688, 8 h, read-out: GI; summary of the method: as §3
[17] = system: Mycobacterium tuberculosis; test: Growth inhibition of Mycobacterium bovis BCG ATCC 35743 at active stage at 3.13 ug/ml measured after 8 days by nitrate reductase dye based two fold dilution method relative to control; format: functional; conditions: BCG str. ATCC 35743, 192 h, read-out: GI; summary of the method: as §2
[18] = system: Staphylococcus aureus; test: Growth inhibition of Staphylococcus aureus NCIM 2010 at 30 ug/ml measured after 12 hrs relative to control; format: functional; conditions: NCIM 2010, 12 h, read-out: GI; summary of the method: as §3
[19] = Selectivity index, ratio of GI50 for HUVEC to MIC for Mycobacterium bovis BCG ATCC 35743 at dormant stage; conditions: pooled result: one value given for 6 cell lines, strains, targets or settings
Summary of the method: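 SI is the cell-line GI50 divided by the dormant-stage mycobacterial MIC. […] THP-1 macrophages were PMA-differentiated for 24 h.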

[20] = system: Mycobacterium tuberculosis; test: Growth inhibition of Mycobacterium tuberculosis H37Ra ATCC 25177 at dormant stage at 25 ug/ml measured after 12 days by XTT dye based two fold dilution method relative to control; format: functional; conditions: H37Ra ATCC 25177, 288 h, read-out: GI; summary of the method: as §1
[21] = system: Mycobacterium tuberculosis; test: Growth inhibition of Mycobacterium bovis BCG ATCC 35743 at active stage at 6.25 ug/ml measured after 8 days by nitrate reductase dye based two fold dilution method relative to control; format: functional; conditions: BCG str. ATCC 35743, 192 h, read-out: GI; summary of the method: as §2
[22] = system: Mycobacterium tuberculosis; test: Growth inhibition of Mycobacterium tuberculosis H37Ra ATCC 25177 at dormant stage at 100 ug/ml measured after 12 days by XTT dye based two fold dilution method relative to control; format: functional; conditions: H37Ra ATCC 25177, 288 h, read-out: GI; summary of the method: as §1
[23] = system: Mycobacterium tuberculosis; test: Growth inhibition of Mycobacterium tuberculosis H37Ra ATCC 25177 at dormant stage at 6.25 ug/ml measured after 12 days by XTT dye based two fold dilution method relative to control; format: functional; conditions: H37Ra ATCC 25177, 288 h, read-out: GI; summary of the method: as §1
[24] = system: Mycobacterium tuberculosis; test: Growth inhibition of Mycobacterium tuberculosis H37Ra ATCC 25177 at active stage at 0.78 ug/ml measured after 8 days by XTT dye based two fold dilution method relative to control; format: functional; conditions: H37Ra ATCC 25177, 192 h, read-out: GI; summary of the method: as §1
[25] = system: Mycobacterium tuberculosis; test: Growth inhibition of Mycobacterium bovis BCG ATCC 35743 at dormant stage at 1.56 ug/ml measured after 12 days by nitrate reductase dye based two fold dilution method relative to control; format: functional; conditions: BCG str. ATCC 35743, 288 h, read-out: GI; summary of the method: as §2
[26] = system: Staphylococcus aureus; test: Antibacterial activity against of Staphylococcus aureus NCIM 2010 measured after 12 hrs; format: functional; conditions: NCIM 2010, 12 h; summary of the method: as §3
[27] = Cytotoxicity against human PANC1 cells measured after 48 hrs by MTT assay; format: toxicity, cell-based, PANC-1
[28] = system: Mycobacterium tuberculosis; test: Growth inhibition of Mycobacterium bovis BCG ATCC 35743 at active stage at 1.56 ug/ml measured after 8 days by nitrate reductase dye based two fold dilution method relative to control; format: functional; conditions: BCG str. ATCC 35743, 192 h, read-out: GI; summary of the method: as §2
[29] = system: Candida albicans; test: Antifungal activity against Candida albicans NCIM 3471 by standard agar method; format: functional; summary of the method: as §4
[30] = system: Mycobacterium tuberculosis; test: Growth inhibition of Mycobacterium tuberculosis H37Ra ATCC 25177 at dormant stage at 12.5 ug/ml measured after 12 days by XTT dye based two fold dilution method relative to control; format: functional; conditions: H37Ra ATCC 25177, 288 h, read-out: GI

Row | Compound | IC50 [1] | IC90 [1] | GI50 at 48 h [2] | GI50 at 48 h [4] | inhibition of growth at 3.13 µg/mL [5] | GI50 at 48 h [6] | inhibition at 48 h, 100 ug/ml [8] | inhibition of growth at 3 µg/mL [9] | inhibition at 48 h, 100 ug/ml [10] | inhibition of growth at 10 µg/mL [11] | inhibition of growth at 3 µg/mL [12] | inhibition of growth at 1.56 µg/mL [13] | MIC [14] | MIC [15] | inhibition of growth at 30 µg/mL [16] | inhibition of growth at 30 µg/mL [18] | inhibition of growth at 25 µg/mL [20] | inhibition of growth at 100 µg/mL [22] | inhibition of growth at 6.25 µg/mL [23] | inhibition of growth at 0.78 µg/mL [24] | also measured
1 | CCOc1ccc2nc(Cl)c(/C=C3\SC(=S)NC3=O)cc2c1 | 1.9 µg/mL (≈ 5.42 µM) | 2.8 µg/mL (≈ 7.98 µM) | > 100 µg/mL | > 100 µg/mL | 71.7% | > 100 µg/mL | 23.9% | 42.7% | 30.1% | -7.03% | 91% | 28.7% | > 30 µg/mL | 150 µg/mL (≈ 428 µM) | 28% | -29.8% | 105% | 105% | 102% | -4.44% | inhibition of growth at 50 µg/mL [3]: 98.1%; inhibition of growth at 25 µg/mL [7]: 98.6%; inhibition of growth at 3.13 µg/mL [17]: 99.4%; Selectivity Index [19]: 50; inhibition of growth at 6.25 µg/mL [21]: 101%; inhibition of growth at 1.56 µg/mL [25]: 75.5%; MIC [26]: > 30 µg/mL; GI50 at 48 h [27]: > 100 µg/mL; inhibition of growth at 1.56 µg/mL [28]: 93.4%; MIC [29]: 125 µg/mL (≈ 356 µM); inhibition of growth at 12.5 µg/mL [30]: 101%
2 | O=C1NC(=S)S/C1=C\c1cc2cc(Cl)ccc2nc1Cl | 1.9 µg/mL (≈ 5.57 µM) | 3.8 µg/mL (≈ 11.1 µM) | > 100 µg/mL | > 100 µg/mL | 42.4% | > 100 µg/mL | 26.9% | 101% | 25.2% | 92.5% | 99.8% | 23.3% | 2.44 µg/mL (≈ 7.15 µM) | 100 µg/mL (≈ 293 µM) | 92.8% | 101% | 96.8% | 85.4% | 89.5% | 24.1% | inhibition of growth at 50 µg/mL [3]: 99.7%; inhibition of growth at 25 µg/mL [7]: 99.9%; inhibition of growth at 3.13 µg/mL [17]: 98.9%; Selectivity Index [19]: 43.7; inhibition of growth at 6.25 µg/mL [21]: 100%; inhibition of growth at 1.56 µg/mL [25]: 60.5%; MIC [26]: 2.55 µg/mL (≈ 7.47 µM); GI50 at 48 h [27]: > 100 µg/mL; inhibition of growth at 1.56 µg/mL [28]: 86.2%; MIC [29]: 100 µg/mL (≈ 293 µM); inhibition of growth at 12.5 µg/mL [30]: 70.3%
3 | O=C(O)CN1C(=O)/C(=C/c2cc3cc(F)ccc3nc2Cl)SC1=S | > 30 µg/mL | > 30 µg/mL | > 100 µg/mL | > 100 µg/mL | 9.18% | > 100 µg/mL | 33.7% | -0.864% | 20.8% | -2.7% | 23.9% | -22.9% | > 30 µg/mL | 25 µg/mL (≈ 65.3 µM) | -1.67% | -19% | 27.7% | 119% | 7.26% | -48.2% | inhibition of growth at 1.56 µg/mL [25]: 99.4%; MIC [26]: > 30 µg/mL; GI50 at 48 h [27]: > 100 µg/mL; MIC [29]: 50 µg/mL (≈ 131 µM); inhibition of growth at 12.5 µg/mL [30]: 1.72%
